SMILES strings stand for the structures.

The target in experiment [1] is T1, Serine/threonine-protein kinase Chk1 (Homo sapiens) (UniProt O14757).
T1 sequence (whole entry): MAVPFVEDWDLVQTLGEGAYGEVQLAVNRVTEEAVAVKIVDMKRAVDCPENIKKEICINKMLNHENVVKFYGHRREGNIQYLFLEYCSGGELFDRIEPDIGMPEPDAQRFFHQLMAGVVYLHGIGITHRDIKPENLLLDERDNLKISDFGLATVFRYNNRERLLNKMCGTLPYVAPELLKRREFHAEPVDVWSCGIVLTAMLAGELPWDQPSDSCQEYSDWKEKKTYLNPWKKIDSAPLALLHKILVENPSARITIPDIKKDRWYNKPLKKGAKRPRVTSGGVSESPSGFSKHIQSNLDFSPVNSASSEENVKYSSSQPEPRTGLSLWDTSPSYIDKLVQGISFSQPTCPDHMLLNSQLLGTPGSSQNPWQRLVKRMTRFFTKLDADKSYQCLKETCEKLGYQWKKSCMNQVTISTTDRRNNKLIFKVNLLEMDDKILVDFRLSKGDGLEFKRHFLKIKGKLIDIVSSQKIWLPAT
In words: Inhibition of human CHK1 assessed as residual activity at 10 uM by KinaseProfiler assay. The method in brief:
(§1)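 Radioactive phosphorylation assays were run by an outsourced profiling service. Each of 31 human kinases was tested with inhibitor at 10 µM. Residual activity is expressed as a percentage of the mean activity in positive-control wells, which contained all reaction components except inhibitor plus DMSO as solvent control.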

Experiment [2] has as its target Mitogen-activated protein kinase 1 (Homo sapiens) (UniProt P28482). The experiment is described as follows: Inhibition of human MAPK2 assessed as residual activity at 10 uM by KinaseProfiler assay. The method in brief: as §1
Experiment [3] addresses Mitogen-activated protein kinase 11 (Homo sapiens) (UniProt Q15759). The experiment is described as follows: Inhibition of human SAPK2b assessed as residual activity at 10 uM by KinaseProfiler assay. In a few lines:
as §1

Experiment [4] addresses Ribosomal protein S6 kinase alpha-5 (Homo sapiens) (UniProt O75582). In words: Inhibition of human MSK1 assessed as residual activity at 10 uM by KinaseProfiler assay. In a few lines: as §1
Experiment [5] deals with RAC-alpha serine/threonine-protein kinase (Homo sapiens) (UniProt P31749). In words: Inhibition of human PKBalpha assessed as residual activity at 10 uM by KinaseProfiler assay. In a few lines: as §1
For experiment [6], the target named is Tyrosine-protein kinase Lck (Homo sapiens) (UniProt P06239). The experiment is described as follows: Inhibition of human Lck assessed as residual activity at 10 uM by KinaseProfiler assay. The method in brief: as §1
The target in experiment [7] is Protein kinase C alpha type (Homo sapiens) (UniProt P17252). In words: Inhibition of human PKCalpha assessed as residual activity at 10 uM by KinaseProfiler assay. The method in brief: as §1
The target in experiment [8] is T2, Mitogen-activated protein kinase kinase kinase kinase 2 (Homo sapiens) (UniProt Q12851).
T2 sequence (whole entry): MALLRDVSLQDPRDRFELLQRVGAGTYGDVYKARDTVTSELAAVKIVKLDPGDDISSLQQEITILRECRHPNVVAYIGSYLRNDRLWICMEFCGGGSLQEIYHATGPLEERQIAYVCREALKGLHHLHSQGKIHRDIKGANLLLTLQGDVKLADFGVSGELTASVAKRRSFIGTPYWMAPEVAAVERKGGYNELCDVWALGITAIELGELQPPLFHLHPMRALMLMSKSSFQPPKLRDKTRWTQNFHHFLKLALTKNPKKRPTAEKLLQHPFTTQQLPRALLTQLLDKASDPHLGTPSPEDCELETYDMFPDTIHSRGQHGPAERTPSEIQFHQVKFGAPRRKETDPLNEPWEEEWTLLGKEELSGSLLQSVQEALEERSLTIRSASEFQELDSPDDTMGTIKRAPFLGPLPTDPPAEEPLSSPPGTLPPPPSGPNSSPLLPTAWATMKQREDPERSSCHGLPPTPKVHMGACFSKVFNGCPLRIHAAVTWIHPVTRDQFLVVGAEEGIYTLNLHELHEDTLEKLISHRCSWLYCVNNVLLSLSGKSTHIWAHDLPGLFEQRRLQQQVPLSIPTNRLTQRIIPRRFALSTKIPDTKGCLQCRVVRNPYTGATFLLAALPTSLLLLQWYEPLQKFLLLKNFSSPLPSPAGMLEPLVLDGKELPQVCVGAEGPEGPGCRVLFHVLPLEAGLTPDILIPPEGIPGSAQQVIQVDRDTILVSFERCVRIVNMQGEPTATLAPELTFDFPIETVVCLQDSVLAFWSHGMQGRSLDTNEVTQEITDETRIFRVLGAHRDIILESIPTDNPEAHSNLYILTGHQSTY
In words: Inhibition of human GCK assessed as residual activity at 10 uM by KinaseProfiler assay. The method in brief:
as §1

Experiment [9] has as its target Tyrosine-protein kinase Fgr (Homo sapiens) (UniProt P09769). In words: Inhibition of human Fgr assessed as residual activity at 10 uM by KinaseProfiler assay. The method in brief: as §1
Experiment [10] concerns the target T3, Serine/threonine-protein kinase Sgk1 (Homo sapiens) (UniProt O00141).
T3 sequence (whole entry): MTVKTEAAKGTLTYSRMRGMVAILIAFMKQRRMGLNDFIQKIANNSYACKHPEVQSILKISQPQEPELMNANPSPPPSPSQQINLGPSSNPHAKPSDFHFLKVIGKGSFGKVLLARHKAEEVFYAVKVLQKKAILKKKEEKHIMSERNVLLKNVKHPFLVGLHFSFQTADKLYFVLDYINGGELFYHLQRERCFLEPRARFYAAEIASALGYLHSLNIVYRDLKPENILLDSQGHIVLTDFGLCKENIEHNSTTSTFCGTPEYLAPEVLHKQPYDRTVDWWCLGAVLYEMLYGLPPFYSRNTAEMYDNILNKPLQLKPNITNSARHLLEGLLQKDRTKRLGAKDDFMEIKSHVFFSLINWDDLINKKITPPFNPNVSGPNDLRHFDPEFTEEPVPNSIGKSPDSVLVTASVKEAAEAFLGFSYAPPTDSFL
In words: Inhibition of human SGK assessed as residual activity at 10 uM by KinaseProfiler assay. The method in brief: as §1

Experiment [11] deals with T4, MAP kinase-activated protein kinase 5 (Homo sapiens) (UniProt Q8IW41).
T4 sequence (whole entry): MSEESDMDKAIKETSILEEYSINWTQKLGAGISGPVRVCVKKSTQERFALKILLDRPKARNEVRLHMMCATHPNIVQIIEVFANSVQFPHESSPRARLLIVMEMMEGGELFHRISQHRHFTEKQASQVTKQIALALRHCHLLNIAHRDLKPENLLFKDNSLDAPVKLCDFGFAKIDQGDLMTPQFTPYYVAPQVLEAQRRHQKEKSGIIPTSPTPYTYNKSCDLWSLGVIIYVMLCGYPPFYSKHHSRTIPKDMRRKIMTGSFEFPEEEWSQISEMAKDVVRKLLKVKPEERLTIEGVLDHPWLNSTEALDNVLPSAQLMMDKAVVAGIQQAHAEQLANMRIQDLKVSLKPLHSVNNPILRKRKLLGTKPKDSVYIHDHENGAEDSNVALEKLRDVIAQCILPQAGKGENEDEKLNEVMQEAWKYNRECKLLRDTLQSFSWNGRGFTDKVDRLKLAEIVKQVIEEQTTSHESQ
The experiment is described as follows: Inhibition of human PRAK assessed as residual activity at 10 uM by KinaseProfiler assay. In a few lines: as §1

Sequence of Tyrosine-protein kinase Lck (Homo sapiens) (P06239 2-509 limits assumed): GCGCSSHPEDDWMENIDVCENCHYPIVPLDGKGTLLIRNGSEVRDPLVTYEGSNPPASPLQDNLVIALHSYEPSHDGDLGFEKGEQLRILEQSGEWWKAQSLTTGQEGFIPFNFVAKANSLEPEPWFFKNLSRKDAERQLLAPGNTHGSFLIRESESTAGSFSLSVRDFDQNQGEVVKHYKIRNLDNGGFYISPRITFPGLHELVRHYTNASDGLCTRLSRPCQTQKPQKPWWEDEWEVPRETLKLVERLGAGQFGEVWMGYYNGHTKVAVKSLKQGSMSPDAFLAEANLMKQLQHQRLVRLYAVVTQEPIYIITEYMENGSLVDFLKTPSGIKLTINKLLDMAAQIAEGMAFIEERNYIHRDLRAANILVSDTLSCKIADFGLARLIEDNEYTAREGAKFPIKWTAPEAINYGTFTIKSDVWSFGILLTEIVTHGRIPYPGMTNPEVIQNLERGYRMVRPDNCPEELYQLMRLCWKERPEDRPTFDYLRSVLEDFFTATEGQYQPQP
Sequence of Mitogen-activated protein kinase 11 (Homo sapiens) (Q15759 whole entry): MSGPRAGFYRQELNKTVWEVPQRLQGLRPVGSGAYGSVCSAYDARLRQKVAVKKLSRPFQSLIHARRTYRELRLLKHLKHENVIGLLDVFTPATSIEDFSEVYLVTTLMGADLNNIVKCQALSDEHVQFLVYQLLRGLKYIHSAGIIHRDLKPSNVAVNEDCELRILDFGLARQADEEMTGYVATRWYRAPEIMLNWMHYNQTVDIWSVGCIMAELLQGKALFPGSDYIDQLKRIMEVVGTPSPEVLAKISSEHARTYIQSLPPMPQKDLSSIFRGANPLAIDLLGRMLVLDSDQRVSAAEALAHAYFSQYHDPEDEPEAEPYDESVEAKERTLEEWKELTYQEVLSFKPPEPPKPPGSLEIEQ
Sequence of Tyrosine-protein kinase Fgr (Homo sapiens) (P09769 2-529 limits assumed): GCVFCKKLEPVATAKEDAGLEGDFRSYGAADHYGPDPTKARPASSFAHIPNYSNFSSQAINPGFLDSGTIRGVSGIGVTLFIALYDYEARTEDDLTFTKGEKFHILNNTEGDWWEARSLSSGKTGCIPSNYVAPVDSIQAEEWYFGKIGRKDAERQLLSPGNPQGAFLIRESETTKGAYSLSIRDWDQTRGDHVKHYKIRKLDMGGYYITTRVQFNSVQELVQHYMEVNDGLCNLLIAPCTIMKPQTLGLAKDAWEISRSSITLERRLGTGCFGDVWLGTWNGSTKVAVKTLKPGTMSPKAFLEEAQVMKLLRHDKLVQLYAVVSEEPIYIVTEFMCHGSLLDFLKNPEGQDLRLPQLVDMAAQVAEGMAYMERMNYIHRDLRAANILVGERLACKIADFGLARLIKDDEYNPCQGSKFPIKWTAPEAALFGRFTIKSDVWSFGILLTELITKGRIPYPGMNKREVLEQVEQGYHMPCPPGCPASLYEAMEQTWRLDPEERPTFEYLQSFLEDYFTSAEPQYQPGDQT
Sequence of RAC-alpha serine/threonine-protein kinase (Homo sapiens) (P31749 whole entry): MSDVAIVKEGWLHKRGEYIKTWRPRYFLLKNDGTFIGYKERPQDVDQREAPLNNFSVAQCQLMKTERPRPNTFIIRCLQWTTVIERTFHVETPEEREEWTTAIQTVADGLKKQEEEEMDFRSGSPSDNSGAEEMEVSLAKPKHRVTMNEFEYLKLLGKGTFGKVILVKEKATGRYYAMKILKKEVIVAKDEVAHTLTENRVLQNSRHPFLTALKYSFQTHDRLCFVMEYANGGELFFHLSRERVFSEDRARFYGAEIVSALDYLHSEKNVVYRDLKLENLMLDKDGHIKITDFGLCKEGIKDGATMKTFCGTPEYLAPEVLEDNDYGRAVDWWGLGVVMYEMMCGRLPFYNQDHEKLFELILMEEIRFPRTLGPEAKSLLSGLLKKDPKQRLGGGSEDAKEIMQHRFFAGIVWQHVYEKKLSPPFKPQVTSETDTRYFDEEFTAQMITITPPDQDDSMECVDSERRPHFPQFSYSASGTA
Sequence of Ribosomal protein S6 kinase alpha-5 (Homo sapiens) (O75582 whole entry, looked up): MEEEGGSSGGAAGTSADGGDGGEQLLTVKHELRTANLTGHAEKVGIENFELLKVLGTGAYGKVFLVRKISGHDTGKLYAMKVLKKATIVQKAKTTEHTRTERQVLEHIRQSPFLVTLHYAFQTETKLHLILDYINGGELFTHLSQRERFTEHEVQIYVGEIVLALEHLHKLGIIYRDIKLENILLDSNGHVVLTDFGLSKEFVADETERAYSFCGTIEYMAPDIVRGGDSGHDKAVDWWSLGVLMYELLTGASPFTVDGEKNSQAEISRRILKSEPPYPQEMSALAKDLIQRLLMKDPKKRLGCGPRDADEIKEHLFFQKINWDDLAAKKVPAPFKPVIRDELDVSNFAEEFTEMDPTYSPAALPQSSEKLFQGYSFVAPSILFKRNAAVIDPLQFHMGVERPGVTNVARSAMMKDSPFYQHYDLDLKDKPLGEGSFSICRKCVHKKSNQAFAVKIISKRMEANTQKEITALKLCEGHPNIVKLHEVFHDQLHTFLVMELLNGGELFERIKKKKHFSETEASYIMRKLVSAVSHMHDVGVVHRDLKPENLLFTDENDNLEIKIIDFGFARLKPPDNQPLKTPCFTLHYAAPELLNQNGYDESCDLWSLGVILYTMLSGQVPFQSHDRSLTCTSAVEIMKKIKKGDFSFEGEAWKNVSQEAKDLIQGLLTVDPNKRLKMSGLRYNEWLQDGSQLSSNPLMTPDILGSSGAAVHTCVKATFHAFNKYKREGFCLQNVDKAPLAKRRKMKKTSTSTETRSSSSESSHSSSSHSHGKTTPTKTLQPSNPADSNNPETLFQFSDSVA
Sequence of Mitogen-activated protein kinase 1 (Homo sapiens) (P28482 whole entry): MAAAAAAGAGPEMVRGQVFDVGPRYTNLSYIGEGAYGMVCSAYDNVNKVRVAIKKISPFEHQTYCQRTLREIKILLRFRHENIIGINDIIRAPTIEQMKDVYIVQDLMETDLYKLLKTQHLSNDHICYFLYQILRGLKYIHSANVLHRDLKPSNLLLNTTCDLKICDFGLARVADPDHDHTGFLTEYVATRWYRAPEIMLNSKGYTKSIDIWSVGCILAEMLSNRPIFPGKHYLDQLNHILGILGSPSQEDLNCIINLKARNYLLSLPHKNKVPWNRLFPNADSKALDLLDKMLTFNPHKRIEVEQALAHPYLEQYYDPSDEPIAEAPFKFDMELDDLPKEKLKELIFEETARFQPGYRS

Regarding `CCOC(=O)C1=C(C)N=c2s/c(=C\c3ccc(O)c(O)c3)c(=O)n2C1c1ccc(Cl)cc1` (stereo not drawn), the Activity amounted to 117% in [1]; 85% in experiment [2]; 114% in experiment [3]; 127% in experiment [4]; 90% in [5]; 57% in [6]. Moreover, the Activity is 91% in experiment [7]; 87% in [8]; 98% in experiment [9]; 85% in experiment [10]; 36% in experiment [11].

For `CCOC(=O)C1=C(C)N=c2s/c(=C\c3cc(O)c(O)c(O)c3)c(=O)n2C1c1ccc(Cl)cc1` (stereo not drawn), the Activity in experiment [1] turned out to be 127%; in experiment [2] it was 87%; in experiment [3], 101%; in [4] it was 124%; in experiment [5], 50%; in experiment [6], 61%. For the same compound, the Activity in experiment [7] worked out at 91%; in [8], 87%; in [9], 75%; in experiment [10], 61%; in experiment [11] it was 28%.

Regarding `Brc1c(Br)c(Br)c2[nH]nnc2c1Br`, the Activity in experiment [1] was 149%; in experiment [2], 104%; in experiment [3] it was 112%; in experiment [4], 66%; in [5], 61%; in experiment [6], 78%. Also, the Activity in [7] was determined as 106%; in [8], 92%; in experiment [9], 102%; in experiment [10], 65%; in [11] it was 60%.
